Experimental data from ChEMBL document CHEMBL4330069, “Boosting the efficacy of anti-MRSA β-lactam antibiotics via an easily accessible, non-cytotoxic and orally bioavailable FtsZ inhibitor” (Eur J Med Chem, 2019).
≈ marks a conversion by molar mass, not a printed value.

What was measured:
[1] = tested on: Staphylococcus aureus; assay: Synergistic antibacterial activity against multidrug-resistant Staphylococcus aureus isolate 1749 in presence of amoxicillin by broth microdilution assay; assay type: functional
How it was run: (§1)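 Clinical MRSA isolate panel; compound and β-lactam tested alone and in combination by CLSI broth microdilution, compounds dissolved in DMSO, growth inhibition scored by eye, run in duplicate. FIC index = FIC(compound) + FIC(drug), each the MIC in combination divided by the MIC alone; an index ≤ 0.5 was called synergy.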

[2] = tested on: Staphylococcus aureus; assay: Synergistic antibacterial activity against multidrug-resistant Staphylococcus aureus isolate 1717 in presence of meropenem by broth microdilution assay; assay type: functional; how it was run: as §1
[3] = tested on: Staphylococcus aureus; assay: Synergistic antibacterial activity against multidrug-resistant Staphylococcus aureus isolate 2224 assessed as fractional Inhibitory concentration index in presence of amoxicillin by broth microdilution assay; assay type: functional
How it was run: (§2)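 CLSI broth microdilution run on clinical MRSA isolates with each β-lactam alone, the test agent alone, and the two combined; agents dissolved in DMSO. Growth inhibition was read by eye. FIC index = FIC(compound) + FIC(β-lactam), where each FIC is the MIC in combination divided by the MIC alone. An index ≤0.5 was taken as synergy.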

[4] = tested on: Staphylococcus aureus; assay: Synergistic antibacterial activity against multidrug-resistant Staphylococcus aureus isolate 3580 assessed as fractional Inhibitory concentration index in presence of cefuroxime by broth microdilution assay; assay type: functional
[5] = tested on: Staphylococcus aureus; assay: Antibacterial activity against multidrug-resistant Staphylococcus aureus isolate 1344 by broth microdilution assay; assay type: functional
How it was run: (§3)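 Broth microdilution MIC per CLSI guidelines against clinical MRSA isolates, for β-lactams and test compound alone and in combination. Compounds were dissolved in DMSO. Growth was read by eye, in duplicate. FIC index = FIC(compound) + FIC(drug); synergy defined as FIC index ≤0.5.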

[6] = tested on: Staphylococcus aureus; assay: Synergistic antibacterial activity against multidrug-resistant Staphylococcus aureus isolate 2901 in presence of amoxicillin by broth microdilution assay; assay type: functional
How it was run: (§4)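 CLSI broth microdilution on clinical MRSA isolates. MICs were measured for the β-lactam alone, the test agent alone and the two combined. Compounds were dissolved in DMSO, and growth inhibition was scored by eye. FIC index is the sum, over both agents, of MIC in combination divided by MIC alone. An FIC index ≤0.5 was taken as synergy.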

[7] = tested on: Staphylococcus aureus; assay: Synergistic antibacterial activity against multidrug-resistant Staphylococcus aureus isolate 2919 in presence of meropenem by broth microdilution assay; assay type: functional; how it was run: as §4
[8] = tested on: Staphylococcus aureus; assay: Synergistic antibacterial activity against multidrug-resistant Staphylococcus aureus isolate 2224 in presence of amoxicillin by broth microdilution assay; assay type: functional; how it was run: as §1
[9] = tested on: Staphylococcus aureus; assay: Antibacterial activity against multidrug-resistant Staphylococcus aureus isolate 1717 by broth microdilution assay; assay type: functional; how it was run: as §3
[10] = tested on: Staphylococcus aureus; assay: Synergistic antibacterial activity against multidrug-resistant Staphylococcus aureus isolate 2895 assessed as fractional Inhibitory concentration index in presence of cefuroxime by broth microdilution assay; assay type: functional
[11] = tested on: Staphylococcus aureus; assay: Antibacterial activity against multidrug-resistant Staphylococcus aureus isolate 757 by broth microdilution assay; assay type: functional; how it was run: as §3
[12] = Oral bioavailability in Sprague-Dawley rat at 50 mg/kg by UPLC-MS/MS analysis; assay type: ADME, organism-based; settings: in vivo
How it was run: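 Male Sprague–Dawley rats (250-280 g) dosed IV at 1 mg/kg or by oral feeding at 50 mg/kg. Jugular blood taken from 5 to 420 min (IV) or 2 to 600 min (oral). Plasma proteins precipitated with methanol, then analysed by UPLC-MS/MS with positive ESI. Parameters from non-compartmental analysis.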

[13] = tested on: Staphylococcus aureus; assay: Synergistic antibacterial activity against multidrug-resistant Staphylococcus aureus isolate 1344 assessed as fractional Inhibitory concentration index in presence of cloxacillin by broth microdilution assay; assay type: functional; how it was run: as §2
[14] = tested on: Staphylococcus aureus; assay: Synergistic antibacterial activity against multidrug-resistant Staphylococcus aureus isolate 2973 assessed as fractional Inhibitory concentration index in presence of cefuroxime by broth microdilution assay; assay type: functional
[15] = tested on: Staphylococcus aureus; assay: Synergistic antibacterial activity against multidrug-resistant Staphylococcus aureus isolate 3332 assessed as fractional Inhibitory concentration index in presence of meropenem by broth microdilution assay; assay type: functional
[16] = tested on: Staphylococcus aureus; assay: Synergistic antibacterial activity against multidrug-resistant Staphylococcus aureus isolate 3411 in presence of methicillin by broth microdilution assay; assay type: functional
[17] = tested on: Staphylococcus aureus; assay: Synergistic antibacterial activity against multidrug-resistant Staphylococcus aureus isolate 2901 assessed as fractional Inhibitory concentration index in presence of amoxicillin by broth microdilution assay; assay type: functional
[18] = tested on: Staphylococcus aureus; assay: Synergistic antibacterial activity against multidrug-resistant Staphylococcus aureus isolate 358 assessed as fractional Inhibitory concentration index in presence of methicillin by broth microdilution assay; assay type: functional
[19] = tested on: Staphylococcus aureus; assay: Synergistic antibacterial activity against multidrug-resistant Staphylococcus aureus isolate 2516 in presence of meropenem by broth microdilution assay; assay type: functional; how it was run: as §4
[20] = tested on: Staphylococcus aureus; assay: Synergistic antibacterial activity against multidrug-resistant Staphylococcus aureus isolate 3411 assessed as fractional Inhibitory concentration index in presence of amoxicillin by broth microdilution assay; assay type: functional
[21] = tested on: Staphylococcus aureus; assay: Synergistic antibacterial activity against multidrug-resistant Staphylococcus aureus isolate 3332 in presence of methicillin by broth microdilution assay; assay type: functional; how it was run: as §4
[22] = tested on: Staphylococcus aureus; assay: Synergistic antibacterial activity against multidrug-resistant Staphylococcus aureus isolate 3580 in presence of cefuroxime by broth microdilution assay; assay type: functional
[23] = tested on: Staphylococcus aureus; assay: Synergistic antibacterial activity against multidrug-resistant Staphylococcus aureus isolate 200 in presence of meropenem by broth microdilution assay; assay type: functional; how it was run: as §1

CCCCCCCCCNc1ccc(F)c(C(N)=O)c1F
MIC [1]: 2 µg/mL
MIC [2]: 2 µg/mL
fractional inhibitory concentration index (FICI) [3]: 0.2
fractional inhibitory concentration index (FICI) [4]: 0.1
MIC [5]: 16 µg/mL (≈ 53.6 µM)
MIC [6]: 16 µg/mL
MIC [7]: 4 µg/mL
MIC [8]: 64 µg/mL
MIC [9]: 2 µg/mL (≈ 6.7 µM)
fractional inhibitory concentration index (FICI) [10]: 0.3
MIC [11]: 128 µg/mL (≈ 429 µM)
bioavailability [12]: 13%
fractional inhibitory concentration index (FICI) [13]: 0.1
fractional inhibitory concentration index (FICI) [14]: 0.5
fractional inhibitory concentration index (FICI) [15]: 2.3
MIC [16]: 2 µg/mL
fractional inhibitory concentration index (FICI) [17]: 0.1
fractional inhibitory concentration index (FICI) [18]: 0.3
MIC [19]: 4 µg/mL
fractional inhibitory concentration index (FICI) [20]: 2
MIC [21]: 4 µg/mL
MIC [22]: 2 µg/mL
MIC [23]: 8 µg/mL
